Test results from PMC4358770 (Journal of medicinal chemistry, 2010).

Tests used:
NTPDase2 = molecular target: T1, NTPDase2 (Homo sapiens, UniProt Q9Y5L3); assay: NTPDase2 hydrolysis assay; assay type: in vitro ADME; details: 100 μM ATP (100% reference)
T1 sequence (Q9Y5L3 1-495): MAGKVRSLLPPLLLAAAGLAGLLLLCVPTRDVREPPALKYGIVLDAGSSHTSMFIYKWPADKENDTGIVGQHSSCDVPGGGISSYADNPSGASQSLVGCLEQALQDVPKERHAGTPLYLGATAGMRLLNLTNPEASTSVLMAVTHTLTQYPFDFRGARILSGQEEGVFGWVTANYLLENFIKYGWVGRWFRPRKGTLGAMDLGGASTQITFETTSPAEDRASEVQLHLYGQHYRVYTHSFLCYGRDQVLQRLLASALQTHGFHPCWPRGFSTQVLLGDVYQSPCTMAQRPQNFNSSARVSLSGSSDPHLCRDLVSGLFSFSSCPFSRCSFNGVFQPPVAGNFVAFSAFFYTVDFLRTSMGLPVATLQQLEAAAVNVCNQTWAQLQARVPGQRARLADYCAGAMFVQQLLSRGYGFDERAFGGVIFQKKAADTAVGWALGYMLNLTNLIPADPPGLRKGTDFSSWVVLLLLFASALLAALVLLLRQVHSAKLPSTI
In short: (§1)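 Enzymes were transiently expressed in COS-7 cells. Crude protein extracts were made by sonication, 300g clearing at 4 °C and storage at −80 °C, with protein measured by Bradford. Extract was preincubated 3 min at 37 °C in Tris-Ringer buffer, pH 7.4. […] Activity of untransfected-cell extract was subtracted.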

NTPDase3 = molecular target: T2, NTPDase3 (Homo sapiens, UniProt O75355); assay: NTPDase3 hydrolysis assay; assay type: in vitro ADME; details: 100 μM ATP (100% reference)
T2 sequence (O75355 1-529): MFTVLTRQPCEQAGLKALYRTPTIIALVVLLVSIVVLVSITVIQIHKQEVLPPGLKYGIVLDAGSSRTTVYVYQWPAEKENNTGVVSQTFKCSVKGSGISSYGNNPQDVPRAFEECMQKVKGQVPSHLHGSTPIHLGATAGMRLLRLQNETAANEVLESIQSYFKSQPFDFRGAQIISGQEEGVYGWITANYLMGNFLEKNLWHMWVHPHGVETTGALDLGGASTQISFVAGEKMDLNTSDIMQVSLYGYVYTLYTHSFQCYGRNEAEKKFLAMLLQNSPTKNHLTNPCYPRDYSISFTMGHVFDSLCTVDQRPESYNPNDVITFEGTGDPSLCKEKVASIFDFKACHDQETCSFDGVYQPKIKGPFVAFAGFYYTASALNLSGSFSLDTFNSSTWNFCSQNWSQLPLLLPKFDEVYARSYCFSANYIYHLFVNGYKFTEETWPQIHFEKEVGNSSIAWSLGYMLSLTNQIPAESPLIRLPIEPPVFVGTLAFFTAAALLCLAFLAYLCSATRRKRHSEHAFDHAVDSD
In short: as §1

rabbit IOP = details: topically applied to New Zealand white rabbits; cited from earlier work
NTPDase8 = molecular target: T3, NTPDase8 (Homo sapiens, UniProt Q5MY95); assay: NTPDase8 hydrolysis assay; assay type: in vitro ADME; details: 100 μM ATP (100% reference)
T3 sequence (Q5MY95 1-495): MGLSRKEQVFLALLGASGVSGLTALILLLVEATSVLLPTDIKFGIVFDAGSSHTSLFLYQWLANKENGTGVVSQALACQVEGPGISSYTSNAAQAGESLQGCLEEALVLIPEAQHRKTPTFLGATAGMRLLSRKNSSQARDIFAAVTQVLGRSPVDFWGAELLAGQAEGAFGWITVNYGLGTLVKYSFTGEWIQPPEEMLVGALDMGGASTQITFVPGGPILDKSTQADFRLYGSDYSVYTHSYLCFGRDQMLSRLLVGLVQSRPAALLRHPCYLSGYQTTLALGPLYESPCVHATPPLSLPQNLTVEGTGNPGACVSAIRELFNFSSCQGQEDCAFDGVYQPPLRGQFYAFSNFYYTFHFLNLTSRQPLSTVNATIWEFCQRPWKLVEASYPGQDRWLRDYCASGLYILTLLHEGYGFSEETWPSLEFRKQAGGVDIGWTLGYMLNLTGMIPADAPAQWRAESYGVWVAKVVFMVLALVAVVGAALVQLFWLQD
In short: as §1

human NPP1 = molecular target: T4, human NPP1 (Homo sapiens, UniProt P22413); assay: NPP1 hydrolysis assay; assay type: in vitro ADME; details: 100 μM ATP (100% reference)
T4 sequence (P22413 1-925): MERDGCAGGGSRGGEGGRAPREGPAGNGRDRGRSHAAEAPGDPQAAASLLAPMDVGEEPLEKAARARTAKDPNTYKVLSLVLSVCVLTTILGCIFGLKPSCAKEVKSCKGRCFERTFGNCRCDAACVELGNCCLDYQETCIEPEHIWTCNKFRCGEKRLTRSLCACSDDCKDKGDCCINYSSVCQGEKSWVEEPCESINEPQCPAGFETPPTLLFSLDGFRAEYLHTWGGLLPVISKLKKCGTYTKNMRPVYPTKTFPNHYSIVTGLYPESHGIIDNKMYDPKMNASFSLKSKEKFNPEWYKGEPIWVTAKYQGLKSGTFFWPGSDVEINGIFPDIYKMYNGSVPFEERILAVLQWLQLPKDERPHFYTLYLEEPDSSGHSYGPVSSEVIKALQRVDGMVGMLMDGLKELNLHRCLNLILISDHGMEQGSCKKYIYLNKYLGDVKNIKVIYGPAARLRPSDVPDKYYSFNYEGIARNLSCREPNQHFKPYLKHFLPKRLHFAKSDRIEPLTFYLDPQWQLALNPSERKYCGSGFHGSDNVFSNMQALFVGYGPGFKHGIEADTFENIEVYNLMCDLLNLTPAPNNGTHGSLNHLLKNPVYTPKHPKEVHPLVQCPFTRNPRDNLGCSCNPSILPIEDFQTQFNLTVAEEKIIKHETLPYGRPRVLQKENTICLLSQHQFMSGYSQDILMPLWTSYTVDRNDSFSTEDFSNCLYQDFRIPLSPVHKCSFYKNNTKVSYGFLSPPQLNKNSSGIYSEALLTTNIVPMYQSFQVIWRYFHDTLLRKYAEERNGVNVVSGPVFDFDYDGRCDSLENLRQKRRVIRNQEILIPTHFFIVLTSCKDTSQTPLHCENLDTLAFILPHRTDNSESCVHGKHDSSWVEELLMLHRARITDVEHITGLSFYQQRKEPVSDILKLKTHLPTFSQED

## Nc1ncnc2c1ncn2[C@@H]1O[C@H](COP(=O)(O)OP(=O)(O)OP(=O)(O)O)[C@@H](O)[C@H]1O [ATP]
NTPDase2
  hydrolysis rate by NTPDase2: 1006 ± 60 nmol Pi·min^−1·mg protein^−1
NTPDase3
  hydrolysis rate by NTPDase3: 533 ± 42 nmol Pi·min^−1·mg protein^−1
Rabbit IOP
  effect on IOP (increase or reduction): reduced
NTPDase8
  hydrolysis rate by NTPDase8: 229 ± 20 nmol Pi·min^−1·mg protein^−1
Human NPP1
  hydrolysis rate by NPP1: 619 nmol nucl·min^−1·mg protein^−1
